Laboratory results: ChEMBL document CHEMBL1127562, “N-substituted spirosuccinimide, spiropyridazine, spiroazetidine, and acetic acid aldose reductase inhibitors derived from isoquinoline-1,3-diones. 2” (J Med Chem, 1994)
Activity calls are given as the source filed them. No cut-off for these calls is given here.

What was measured:
Rattus norvegicus [1] = assay: Tested for in vivo inhibition of galactitol accumulation in the sciatic nerve of galactose-fed rats at the dose of 48.8 (mg/kg/day); assay type: functional
How it was run: (§1)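 Rats fed a 20% galactose diet for 4 days, with test compound given in the diet at the stated daily dose (mg/kg/day). Read-out is inhibition of galactitol (polyol) accumulation in sciatic nerve. Values are % inhibition, mean ± SEM of six animals; p < 0.01 unless marked (some p < 0.05). NS = no significant inhibition of polyol accumulation. Tolrestat was the reference standard.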

[2] = molecular target: Aldo-keto reductase family 1 member B1 (Bos taurus) (UniProt P16116); assay: Inhibition of aldose reductase activity in partially purified bovine lens preparation at 10e-5 M
How it was run: (§2)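 Partially purified bovine lens aldose reductase. Reduction of DL-glyceraldehyde substrate followed spectrophotometrically. Activity expressed as average inhibition at the tested concentrations, 1×10^-5, 1×10^-6, 1×10^-7 and 4×10^-6 M as printed; IC50 in M where given.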

Rattus norvegicus [3] = assay: Tested for in vivo inhibition of galactitol accumulation in the lens of galactose-fed rats at the dose of 48.8 (mg/kg/day); NS=Not significant; assay type: functional, organism-based; settings: Lens of camera-type eye
Rattus norvegicus [4] = assay: Tested for in vivo inhibition of galactitol accumulation in the sciatic nerve of galactose-fed rats at the dose of 96.6 (mg/kg/day); assay type: functional; how it was run: as §1
Rattus norvegicus [5] = assay: Tested for in vivo inhibition of galactitol accumulation in the lens of galactose-fed rats at the dose of 96.6 (mg/kg/day); NS=Not significant; assay type: functional, organism-based; settings: Lens of camera-type eye
How it was run: (§3)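 Galactosemic rats were fed 20% galactose for 4 days, with the compound mixed into the diet. […] galactitol accumulation was measured, and activity is given as % inhibition at the stated daily dose (mg/kg/day). Values are mean ± SEM of six animals; p < 0.01 unless indicated. NS means no significant inhibition of polyol accumulation.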

Rattus norvegicus [6] = assay: Tested for in vivo inhibition of galactitol accumulation in the sciatic nerve of galactose-fed rats at the dose of 1.0 (mg/kg/day); assay type: functional
How it was run: (§4)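 Rats were given a 20% galactose diet for 4 days, with the test compound administered in the diet. Sciatic nerve galactitol accumulation was measured, and activity is given as % inhibition at the stated daily dose (mg/kg/day). Values are mean ± SEM, n = 6 animals; p < 0.01 unless indicated. NS means no significant inhibition of polyol accumulation.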

Rattus norvegicus [7] = assay: Tested for in vivo inhibition of galactitol accumulation in the sciatic nerve of galactose-fed rats at the dose of 24.4 (mg/kg/day); assay type: functional; how it was run: as §4
Rattus norvegicus [8] = assay: Tested for in vivo inhibition of galactitol accumulation in the lens of galactose-fed rats at the dose of 24.4 (mg/kg/day); NS=Not significant; assay type: functional, organism-based; settings: Lens of camera-type eye
Rattus norvegicus [9] = assay: Tested for in vivo inhibition of galactitol accumulation in the lens of galactose-fed rats at the dose of 25.9 (mg/kg/day); NS=Not significant; assay type: functional, organism-based; settings: Lens of camera-type eye
Rattus norvegicus [10] = assay: Tested for in vivo inhibition of galactitol accumulation in the sciatic nerve galactose-fed rats at the dose of 25.9 (mg/kg/day); assay type: functional; how it was run: as §4
[11] = molecular target: Aldo-keto reductase family 1 member B1 (Bos taurus, UniProt P16116); assay: Compound was tested in vitro for inhibition of aldose reductase activity in partially purified bovine lens preparation; how it was run: as §2
Rattus norvegicus [12] = assay: Tested for in vivo inhibition of galactitol accumulation in the sciatic nerve of galactose-fed rats; assay type: functional, organism-based
Rattus norvegicus [13] = assay: Tested for in vivo inhibition of galactitol accumulation in the lens of galactose-fed rats; assay type: functional, organism-based; settings: Lens of camera-type eye
Rattus norvegicus [14] = assay: Tested for in vivo inhibition of galactitol accumulation in the sciatic nerve of galactose-fed rats at the dose of 9.8 (mg/kg/day); assay type: functional; how it was run: as §1
Rattus norvegicus [15] = assay: Tested for in vivo inhibition of galactitol accumulation in the sciatic nerve of galactose-fed rats at the dose of 49 (mg/kg/day); assay type: functional; how it was run: as §1
Rattus norvegicus [16] = assay: Tested for in vivo inhibition of galactitol accumulation in the lens of galactose-fed rats at the dose of 10.5 (mg/kg/day); NS=Not significant; assay type: functional, organism-based; settings: Lens of camera-type eye
Rattus norvegicus [17] = assay: Tested for in vivo inhibition of galactitol accumulation in the lens of galactose-fed rats at the dose of 49 (mg/kg/day); assay type: functional, Lens of camera-type eye
Rattus norvegicus [18] = assay: Tested for in vivo inhibition of galactitol accumulation in the sciatic nerve of galactose-fed rats at the dose of 9.5 (mg/kg/day); assay type: functional; how it was run: as §1
Rattus norvegicus [19] = assay: Tested for in vivo inhibition of galactitol accumulation in the sciatic nerve of galactose-fed rats at the dose of 49.3 (mg/kg/day); assay type: functional; how it was run: as §1
Rattus norvegicus [20] = assay: Tested for in vivo inhibition of galactitol accumulation in the sciatic nerve of galactose-fed rats at the dose of 93.6 (mg/kg/day); assay type: functional; how it was run: as §1
Rattus norvegicus [21] = assay: Tested for in vivo inhibition of galactitol accumulation in the lens of galactose-fed rats at the dose of 49.3 (mg/kg/day); NS=Not significant; assay type: functional, organism-based; settings: Lens of camera-type eye
Rattus norvegicus [22] = assay: Tested for in vivo inhibition of galactitol accumulation in the lens of galactose-fed rats at the dose of 93.6 (mg/kg/day); NS=Not significant; assay type: functional, organism-based; settings: Lens of camera-type eye; how it was run: as §3
Rattus norvegicus [23] = assay: Tested for in vivo inhibition of galactitol accumulation in the sciatic nerve of galactose-fed rats at the dose of 0.5 (mg/kg/day); assay type: functional; how it was run: as §4
Rattus norvegicus [24] = assay: Tested for in vivo inhibition of galactitol accumulation in the sciatic nerve of galactose-fed rats at the dose of 0.9 (mg/kg/day); assay type: functional; how it was run: as §4

For `COC(=O)NC(=O)CC1C(=O)N(Cc2nc3cc(C(F)(F)F)ccc3s2)C(=O)c2ccccc21` (stereo unspecified), the Inhibition (Rattus norvegicus [1]) was 61%, the inhibition [2] was 95% and the NS (Rattus norvegicus [3]) was “inactive”. The Inhibition (Rattus norvegicus [4]) was 73% and the inhibition (Rattus norvegicus [5]) was “inactive”.

For `CN1C(=O)CC2(C1=O)C(=O)N(Cc1ccc(Br)cc1F)C(=O)c1ccc(F)cc12` (stereo unspecified), the inhibition [2] was “inactive” and the Inhibition (Rattus norvegicus [6]) was 28%.

With `COC(=O)NC(=O)CC1C(=O)N(C)C(=O)c2ccc(Br)cc21` (stereo unspecified) the Inhibition (Rattus norvegicus [7]) was 68%, the inhibition [2] was 82% and the inhibition (Rattus norvegicus [8]) was “inactive”.

`COC(=O)NC(=O)CC1C(=O)N(Cc2ccc(Br)cc2F)C(=O)c2ccc(F)cc21` (stereo unspecified) was tested, and the inhibition (Rattus norvegicus [9]) was “inactive”, the inhibition [2] was 55% and the Inhibition (Rattus norvegicus [10]) was 78%.

`O=C1CC2(C(=O)N1)C(=O)N(Cc1ccc(Br)cc1F)C(=O)c1ccccc12` (stereo unspecified) was tested, and the IC50 [11] was 23 nM, the ED50 (Rattus norvegicus [12]) was 0.3 mg/kg/day and the EC50 (Rattus norvegicus [13]) was 10 mg/kg/day.

For `CN1C(=O)CC2(C1=O)C(=O)N(Cc1ccc(Cl)cc1)C(=O)c1ccccc12` (stereo unspecified), the inhibition [2] was “inactive” and the Inhibition (Rattus norvegicus [14]) was 35%.

`CN1C(=O)c2ccc(Cl)cc2C2(CC(=O)N2)C1=O` (stereo unspecified) was tested, and the Inhibition (Rattus norvegicus [15]) was 87%, the inhibition (Rattus norvegicus [16]) was “inactive” and the Inhibition (Rattus norvegicus [17]) was 66%.

With `CN1C(=O)CC2(C1=O)C(=O)N(Cc1nc3cc(C(F)(F)F)ccc3s1)C(=O)c1ccccc12` (stereo unspecified) the inhibition [2] was “inactive” and the Inhibition (Rattus norvegicus [18]) was 82%.

`COC(=O)NC(=O)CC1C(=O)N(Cc2nc3cc(C(F)(F)F)ccc3s2)C(=O)c2ccc(F)cc21` (stereo unspecified) was tested, and the Inhibition (Rattus norvegicus [19]) was 39%, the Inhibition (Rattus norvegicus [20]) was 59% and the inhibition (Rattus norvegicus [21]) was “inactive”. For the same compound, the inhibition (Rattus norvegicus [22]) was “inactive” and the inhibition [2] was 83%.

In the case of `CCN1C(=O)CC2(C1=O)C(=O)N(Cc1ccc(Br)cc1F)C(=O)c1ccccc12` (stereo unspecified), the Inhibition (Rattus norvegicus [23]) is reported as 37%, the Inhibition (Rattus norvegicus [24]) is reported as 65% and the inhibition [2] is reported as “inactive”.
